In general, IC50 refers to the concentration that inhibits the measured activity by half. Lower therefore signals greater potency.

Each structure is given as a SMILES string.

For test [1], the system named is Candida albicans. Nature of the test: Antifungal activity against Candida albicans in yeast extract-peptone-glucose medium at 357 ug/ml after 48 hrs by disc diffusion assay. The test is classed as functional. Particulars: read-out: DIZ. Summed up: (§1)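 C. albicans cells at a set number were spread on YEPD agar, either plain or containing the cell-wall disruptant named in the line (SDS, Congo red or calcofluor white). Compound solution, or the reference solvent as control, was spotted onto 0.5 cm discs placed on the lawn. Plates were incubated at 30 °C and the inhibition zone diameter was measured.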
In general terms: Agar diffusion results depend on both activity and mobility in agar.

The test system of test [2] is Candida albicans. Nature of the test: Antifungal activity against Candida albicans in yeast extract-peptone-glucose medium at 357 ug/ml after 48 hrs by disc diffusion assay in presence of 150 ug/ml of congo red. The test is classed as functional. Summed up:
as §1

In test [3] the test system is Candida albicans. Nature of the test: Antifungal activity against Candida albicans in yeast extract-peptone-glucose medium at 357 ug/ml after 48 hrs by disc diffusion assay in presence of 100 ug/ml of calcofluor white. The test is classed as functional. Summed up: as §1
In test [4] the test system is Escherichia coli. Nature of the test: Antibacterial activity against Escherichia coli harboring ampicillin-resistance gene encoding plasmid at 357 ug/ml after 24 hrs by disc diffusion assay. In kind it is functional. The settings on record: read-out: DIZ. Summed up: (§2)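 Disc diffusion used an E. coli strain carrying a plasmid that encodes an ampicillin-resistance gene. Inhibition zone diameters were recorded and compared against the corresponding solvent controls.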

The subject of test [5] is Candida albicans. Nature of the test: Antifungal activity against Candida albicans in synthetic dextrose minimal medium after 48 hrs by ELISA based serial dilution method.
The test system of test [6] is Candida albicans. Kind of test: Antifungal activity against Candida albicans in yeast extract-peptone-glucose medium at 257 ug/ml after 48 hrs by disc diffusion assay in presence of 150 ug/ml of congo red. In kind it is functional. The method in brief:
(§3)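 Disc diffusion on YEPD agar containing a cell-wall-disrupting agent (SDS, Congo red or calcofluor white) and spread with a set number of C. albicans cells. Compound and reference solvent spotted on 0.5 cm discs. Incubated at 30 °C, then inhibition zone diameter measured against solvent.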

In test [7] the test system is Candida albicans. Kind of test: Antifungal activity against Candida albicans in yeast extract-peptone-glucose medium at 257 ug/ml after 48 hrs by disc diffusion assay. The test is classed as functional. Particulars: read-out: DIZ. Summed up:
(§4)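 Solid-phase assay on YEPD agar spread with a set number of C. albicans cells. Compound solution and reference solvent spotted onto 0.5 cm discs. Plates incubated at 30 °C, and inhibition zone diameter measured against solvent control.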

Test [8] relates to Candida albicans. Kind of test: Antifungal activity against Candida albicans in yeast extract-peptone-glucose medium at 257 ug/ml after 48 hrs by disc diffusion assay in presence of 100 ug/ml of calcofluor white. The test is classed as functional. The method in brief:
as §3

Test [9] relates to Candida albicans. Kind of test: Antifungal activity against Candida albicans in yeast extract-peptone-glucose medium at 257 ug/ml after 48 hrs by disc diffusion assay in presence of […]. Particulars: in the assay text read “20 ug/ml” for “150 ug/ml”. In kind it is functional. Summed up: (§5)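 Tests whether compounds enhance the toxicity of rhodamine 6G, a substrate of the Cdr1p/Cdr2p drug pumps. YEPD agar containing R6G spread with C. albicans. Compound and solvent spotted on 0.5 cm discs, incubated at 30 °C, and zone diameter read relative to solvent control.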

The test system of test [10] is Escherichia coli. Nature of the test: Antibacterial activity against Escherichia coli harboring ampicillin-resistance gene encoding plasmid at 257 ug/ml after 24 hrs by disc diffusion assay. The test is classed as functional. The settings on record: read-out: DIZ. Summed up: as §2
Test [11] has as its system Candida albicans. Kind of test: Antifungal activity against Candida albicans in yeast extract-peptone-glucose medium at 257 ug/ml after 48 hrs by disc diffusion assay in presence of 0.01% of sodium dodecylsulphate. Particulars: read-out: DIZ. The test is classed as functional. Summed up: as §3
For test [12], the system named is Candida albicans. Kind of test: Antifungal activity against Candida albicans in yeast extract-peptone-glucose medium at 187 ug/ml after 48 hrs by disc diffusion assay in presence of 0.01% of sodium dodecylsulphate. The test is classed as functional. Particulars: read-out: DIZ. Summed up:
as §1

The test system of test [13] is Candida albicans. Nature of the test: Antifungal activity against Candida albicans in yeast extract-peptone-glucose medium at 187 ug/ml after 48 hrs by disc diffusion assay in presence of 150 ug/ml of congo red. The test is classed as functional. The method in brief:
as §1

The subject of test [14] is Escherichia coli. Nature of the test: Antibacterial activity against Escherichia coli harboring ampicillin-resistance gene encoding plasmid at 187 ug/ml after 24 hrs by disc diffusion assay. The test is classed as functional. Particulars: read-out: DIZ. The method in brief: as §2
Test [15] concerns Candida albicans. Nature of the test: Antifungal activity against Candida albicans in yeast extract-peptone-glucose medium at 187 ug/ml after 48 hrs by disc diffusion assay. In kind it is functional. The settings on record: read-out: DIZ. The method in brief:
as §1

Test [16] deals with Candida albicans. Nature of the test: Antifungal activity against Candida albicans in yeast extract-peptone-glucose medium at 187 ug/ml after 48 hrs by disc diffusion assay in presence of […]. The test is classed as functional. Summed up:
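This is a C. albicans disc diffusion on YEPD agar containing rhodamine 6G, a substrate of the Cdr1p/Cdr2p ATP-dependent efflux pumps, to test for enhanced R6G toxicity. A set number of cells was spread, and 0.5 cm discs were spotted with compound solution or reference solvent. Plates were incubated at 30 °C and the zone diameter was measured.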

For test [17], the system named is Candida albicans. Nature of the test: Antifungal activity against Candida albicans in yeast extract-peptone-glucose medium at 187 ug/ml after 48 hrs by disc diffusion assay in presence of 100 ug/ml of calcofluor white. In kind it is functional. The method in brief:
as §1

The subject of test [18] is Candida albicans. Nature of the test: Antifungal activity against Candida albicans in yeast extract-peptone-glucose medium at 600 ug/ml after 48 hrs by disc diffusion assay in presence of 0.01% of sodium dodecylsulphate. In kind it is functional. Particulars: read-out: DIZ. Summed up:
as §3

Test [19] relates to Candida albicans. Kind of test: Antifungal activity against Candida albicans in yeast extract-peptone-glucose medium at 600 ug/ml after 48 hrs by disc diffusion assay in presence of […]. The test is classed as functional. The settings on record: in the assay text read “20 ug/ml” for “150 ug/ml”. Summed up: as §5
For test [20], the system named is Candida albicans. Kind of test: Antifungal activity against Candida albicans in yeast extract-peptone-glucose medium at 600 ug/ml after 48 hrs by disc diffusion assay in presence of 150 ug/ml of congo red. The test is classed as functional. The method in brief: as §3
Test [21] relates to Candida albicans. Kind of test: Antifungal activity against Candida albicans in yeast extract-peptone-glucose medium at 600 ug/ml after 48 hrs by disc diffusion assay. In kind it is functional. The settings on record: read-out: DIZ. The method in brief: as §4
Test [22] concerns Escherichia coli. Nature of the test: Antibacterial activity against Escherichia coli harboring ampicillin-resistance gene encoding plasmid at 600 ug/ml after 24 hrs by disc diffusion assay. Particulars: read-out: DIZ. In kind it is functional. The method in brief:
as §2

Test [23] has as its system Candida albicans. Kind of test: Antifungal activity against Candida albicans in yeast extract-peptone-glucose medium at 600 ug/ml after 48 hrs by disc diffusion assay in presence of 100 ug/ml of calcofluor white. In kind it is functional. The method in brief:
as §3

On to `O=C(C(=O)N1CCOCC1)c1cn(CCCCCCn2cc(C(=O)C(=O)N3CCOCC3)c3ccccc32)c2ccccc12`, for which the zone of inhibition at 357 µg/mL turned out to be 5.5 mm in the test with Candida albicans [1] and 7.5 mm in the test with Escherichia coli [4]. In addition, the “diameter of the inhibition zone (DIZ)” value in the test with Candida albicans [2] and with Candida albicans [3] was 6.5 mm in each case.

The compound `O=C(C(=O)N1CCCC1)c1cn(CCCn2cc(C(=O)C(=O)N3CCCC3)c3cc(Br)ccc32)c2ccc(Br)cc12` showed an IC50 with Candida albicans [5] of 29.2 mM. In addition, the “diameter of the inhibition zone (DIZ)” value was 11.5 mm in the test on Candida albicans [6], 11.5 mm in the test on Candida albicans [8] and 12 mm with Candida albicans [9]. For the same compound, the zone of inhibition at 257 µg/mL is 11.5 mm in the test with Candida albicans [7], 13.5 mm in the test on Escherichia coli [10] and 11.5 mm in the test on Candida albicans [11].

As to `O=C(C(=O)N1CCCC1)c1cn(Cc2ccc(Cn3cc(C(=O)C(=O)N4CCCC4)c4ccccc43)cc2)c2ccccc12`, the zone of inhibition at 187 µg/mL was 8 mm with Candida albicans [12], 7 mm in the test with Escherichia coli [14] and 7.5 mm with Candida albicans [15]. Further, the “diameter of the inhibition zone (DIZ)” value is 7 mm in the test on Candida albicans [13], 7 mm in the test with Candida albicans [16] and 6.5 mm in the test on Candida albicans [17].

For the compound `O=C(NCc1ccccc1)C(=O)c1cn(Cc2ccc(Cn3cc(C(=O)C(=O)NCc4ccccc4)c4ccccc43)cc2)c2ccccc12`, 0.02 mM corresponded to half-maximal inhibition with Candida albicans [5] (IC50). The zone of inhibition at 600 µg/mL in the test on Candida albicans [18] turned out to be 12.5 mm; in the test with Candida albicans [21], 12.5 mm; with Escherichia coli [22] it was 9 mm. Moreover, the “diameter of the inhibition zone (DIZ)” value in the test on Candida albicans [19] was 11 mm; with Candida albicans [20] it was 10.5 mm; with Candida albicans [23], 11.5 mm.

Source of the values: ChEMBL document CHEMBL1777792, “Synthesis and evaluation of indole-based new scaffolds for antimicrobial activities--identification of promising candidates” (Bioorg Med Chem Lett, 2011).
